ChEMBL document CHEMBL1151848, “Aryl nucleoside H-phosphonates. Part 16: synthesis and anti-HIV-1 activity of di-aryl nucleoside phosphotriesters” (Bioorg Med Chem, 2009)
Values belong to the compound of their own block, whether it stands above or below them.

Tests used:
[1] = Chemical stability assessed as enzymatic hydrolysis half life in RPMI-1640 culture medium containing heat non-inactivated fetal bovine serum by HPLC analysis; format: physicochemical; details: cattle
In short: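 Enzymatic hydrolysis by phosphoesterases was followed in RPMI-1640 containing heat non-inactivated FBS (RPMI/FBS 9:1, v/v).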

[2] = Chemical stability in RPMI-1640 culture medium at 2 uM up to 6 days by HPLC analysis; format: physicochemical; details: 144 h
[3] = system: Human immunodeficiency virus 1; assay: Antiviral activity against HIV1 3B infected in human MT4 cells assessed as protection from virus-induced cytopathogenicity after 4 days by MTT assay; format: functional, organism-based; details: Human immunodeficiency virus 1, 3B, MT4, 96 h
In short: (§1)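 MT-4 cells, acutely infected at m.o.i. 0.01, were used to read inhibition of HIV-1-induced cytopathogenicity. Compounds were made as 100 mM DMSO stocks and diluted in culture medium. Viability was read by MTT. EC50 is the concentration giving 50% protection, as the mean (+SD) of three independent determinations.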

[4] = system: Human immunodeficiency virus 1; assay: Antiviral activity against MDR1-resistant HIV1 infected in human MT4 cells assessed as protection from virus-induced cytopathogenicity after 4 days by MTT assay; format: functional, organism-based; details: Human immunodeficiency virus 1, MT4, 96 h; in short: as §1
[5] = system: Human immunodeficiency virus 1; assay: Antiviral activity against efavirenz-resistant HIV1 infected in human MT4 cells assessed as protection from virus-induced cytopathogenicity after 4 days by MTT assay; format: functional, organism-based; details: Human immunodeficiency virus 1, MT4, 96 h; in short: as §1
[6] = system: Human immunodeficiency virus 1; assay: Antiviral activity against azidothymidine-resistant HIV1 infected in human MT4 cells assessed as protection from virus-induced cytopathogenicity after 4 days by MTT assay; format: functional, organism-based; details: Human immunodeficiency virus 1, MT4, 96 h; in short: as §1
[7] = system: Human immunodeficiency virus 1; assay: Antiviral activity against non-nucleoside reverse transcriptase inhibitor-resistant HIV1 bearing reverse transcriptase N119 (Y181C) mutation infected in human MT4 cells assessed as protection from virus-induced cytopathogenicity after 4 days by MTT assay; format: functional, organism-based; details: Human immunodeficiency virus 1, MT4, 96 h; in short: as §1
[8] = Chemical stability assessed as chemical hydrolysis half life in RPMI-1640 culture medium by HPLC analysis; format: physicochemical
In short: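 Chemical hydrolysis of the compounds was followed in RPMI-1640 medium alone.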

[9] = Selectivity index, ratio of CC50 for human MT4 cells to EC50 for HIV1 3B; format: toxicity, cell-based; details: read-out: Ratio CC50/EC50
[10] = system: Human immunodeficiency virus 1; assay: Antiviral activity against non-nucleoside reverse transcriptase inhibitor-resistant HIV1 bearing reverse transcriptase A17 (K103N, Y181C) mutation infected in human MT4 cells assessed as protection from virus-induced cytopathogenicity after 4 days by MTT assay; format: functional, organism-based; details: Human immunodeficiency virus 1, MT4, 96 h; in short: as §1
[11] = Cytotoxicity against human MT4 cells after 96 hrs by MTT assay; format: cell-based
In short: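 Exponentially growing mock-infected MT-4 cells were seeded at 1 × 10⁵ cells/ml in RPMI-1640 with 10% FCS, penicillin G and streptomycin. They were incubated with serial compound dilutions at 37 °C in humidified 5% CO₂, and viability was read by MTT after 96 h. CC50 is the concentration reducing viability by 50%, as the mean of three independent determinations.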

half-life [1]: 3.03 h | Stability [2]: Stable
SMILES: Cc1cn([C@H]2C[C@H](N=[N+]=[N-])[C@@H](COP(=O)(O)Oc3ccc(Cl)cc3Cl)O2)c(=O)[nH]c1=O

SMILES: Cc1cn([C@H]2C[C@H](N=[N+]=[N-])[C@@H](COP(=O)(O)Oc3cncc(Cl)c3)O2)c(=O)[nH]c1=O
half-life [1]: 7.27 h | Stability [2]: Stable

SMILES: Nc1ncnc2c1ncn2[C@H]1CC[C@@H](COP(=O)(O)Oc2ccccc2)O1
half-life [1]: 36.1 h | Stability [2]: Stable

SMILES: Cc1cn([C@H]2C[C@H](N=[N+]=[N-])[C@@H](COP(=O)(O)Oc3cccnc3Cl)O2)c(=O)[nH]c1=O
half-life [1]: 16.3 h | Stability [2]: Stable

SMILES: Cc1cn([C@H]2C[C@H](N=[N+]=[N-])[C@@H](COP(=O)(O)Oc3ccc(Br)cc3)O2)c(=O)[nH]c1=O
half-life [1]: 7.97 h | Stability [2]: Stable

SMILES: O=c1ccn([C@H]2CC[C@@H](COP(=O)(O)Oc3ccccc3)O2)c(=O)[nH]1
half-life [1]: 25.1 h | Stability [2]: Stable

SMILES: Cc1cn([C@H]2C[C@H](N=[N+]=[N-])[C@@H](COP(=O)(O)Oc3cccnc3)O2)c(=O)[nH]c1=O
half-life [1]: 3.88 h | Stability [2]: Stable

SMILES: O=c1ccn([C@H]2CC[C@@H](COP(=O)(O)Oc3cccnc3)O2)c(=O)[nH]1
half-life [1]: 50.2 h | Stability [2]: Stable

SMILES: Cc1cn([C@H]2C[C@H](N=[N+]=[N-])[C@@H](COP(=O)(O)Oc3ccccc3)O2)c(=O)[nH]c1=O
half-life [1]: 9.47 h | Stability [2]: Stable

SMILES: Nc1ncnc2c1ncn2[C@H]1CC[C@@H](COP(=O)(O)Oc2cccnc2)O1
half-life [1]: 64.2 h | Stability [2]: Stable

SMILES: Cc1ncccc1OP(=O)(OC[C@H]1O[C@@H](n2cc(C)c(=O)[nH]c2=O)C[C@@H]1N=[N+]=[N-])Oc1cccnc1C
EC50 [3]: 20 nM | EC50 [4]: 200 nM | EC50 [5]: 20 nM | EC50 [6]: 800 nM | EC50 [7]: 30 nM | half-life [8]: 17.2 h | selectivity ratio [9]: > 5000 | EC50 [10]: 10 nM | CC50 at 96 h [11]: > 100000 nM

SMILES: Cc1cn([C@H]2C[C@H](N=[N+]=[N-])[C@@H](COP(=O)(O)Oc3ccc(Cl)cc3)O2)c(=O)[nH]c1=O
half-life [1]: 5.5 h | Stability [2]: Stable

SMILES: Cc1ncccc1OP(=O)(O)OC[C@H]1O[C@@H](n2cc(C)c(=O)[nH]c2=O)C[C@@H]1N=[N+]=[N-]
half-life [1]: 15.8 h | Stability [2]: Stable

SMILES: Cc1cn([C@H]2C[C@H](N=[N+]=[N-])[C@@H](COP(=O)(Oc3ccc(C#N)cc3)Oc3cccnc3)O2)c(=O)[nH]c1=O (some centres undefined)
EC50 [3]: 20 nM | EC50 [4]: 300 nM | EC50 [5]: 30 nM | EC50 [6]: 800 nM | EC50 [7]: 20 nM | half-life [8]: 2.88 h | selectivity ratio [9]: 2900 | EC50 [10]: 9 nM | CC50 at 96 h [11]: 58000 nM

SMILES: Cc1ccc(OP(=O)(O)OC[C@H]2O[C@@H](n3cc(C)c(=O)[nH]c3=O)C[C@@H]2N=[N+]=[N-])cn1
half-life [1]: 28.9 h | Stability [2]: Stable

SMILES: O=c1ccn([C@H]2CC[C@@H](COP(=O)(O)Oc3ccncc3)O2)c(=O)[nH]1
half-life [1]: 23.6 h | Stability [2]: Stable

SMILES: Cc1cn([C@H]2C[C@H](N=[N+]=[N-])[C@@H](COP(=O)(Oc3ccccc3)Oc3cccnc3)O2)c(=O)[nH]c1=O (some centres undefined)
EC50 [3]: 50 nM | EC50 [4]: 500 nM | EC50 [5]: 30 nM | EC50 [6]: 2300 nM | EC50 [7]: 40 nM | half-life [8]: 50.2 h | selectivity ratio [9]: > 2000 | EC50 [10]: 20 nM | CC50 at 96 h [11]: > 100000 nM

half-life [1]: 7.08 h | Stability [2]: Stable
SMILES: Cc1cn([C@H]2C[C@H](N=[N+]=[N-])[C@@H](COP(=O)(O)Oc3ccc(C#N)cc3)O2)c(=O)[nH]c1=O

SMILES: O=c1ccn([C@H]2CC[C@@H](COP(=O)(Oc3ccccc3)Oc3ccncc3)O2)c(=O)[nH]1 (some centres undefined)
EC50 [3]: 3000 nM | EC50 [4]: 38000 nM | EC50 [5]: 2000 nM | EC50 [6]: 60000 nM | EC50 [7]: 4000 nM | half-life [8]: 26.8 h | selectivity ratio [9]: > 33 | EC50 [10]: 2000 nM | CC50 at 96 h [11]: > 100000 nM

SMILES: Cc1cn([C@H]2C[C@H](N=[N+]=[N-])[C@@H](COP(=O)(O)Oc3ccncc3)O2)c(=O)[nH]c1=O
half-life [1]: 8.07 h | Stability [2]: Stable

SMILES: O=c1ccn([C@H]2CC[C@@H](COP(=O)(Oc3ccccc3)Oc3cccnc3)O2)c(=O)[nH]1 (some centres undefined)
EC50 [3]: 38000 nM | EC50 [4]: > 100000 nM | EC50 [5]: 20000 nM | EC50 [6]: > 100000 nM | EC50 [7]: 30000 nM | half-life [8]: 64.2 h | selectivity ratio [9]: > 2 | EC50 [10]: 11000 nM | CC50 at 96 h [11]: > 100000 nM

SMILES: Cc1cn([C@H]2C[C@H](N=[N+]=[N-])[C@@H](COP(=O)(Oc3ccc(Br)cc3)Oc3cccnc3)O2)c(=O)[nH]c1=O (some centres undefined)
EC50 [3]: 30 nM | EC50 [4]: 500 nM | EC50 [5]: 20 nM | EC50 [6]: 1800 nM | EC50 [7]: 50 nM | half-life [8]: 44.3 h | selectivity ratio [9]: 3130 | EC50 [10]: 10 nM | CC50 at 96 h [11]: 94000 nM

SMILES: Cc1cn([C@H]2C[C@H](N=[N+]=[N-])[C@@H](COP(=O)(Oc3ccccc3)Oc3cccnc3Cl)O2)c(=O)[nH]c1=O (some centres undefined)
EC50 [3]: 30 nM | EC50 [4]: 400 nM | EC50 [5]: 10 nM | EC50 [6]: 1200 nM | EC50 [7]: 20 nM | half-life [8]: 16.1 h | selectivity ratio [9]: > 3330 | EC50 [10]: 10 nM | CC50 at 96 h [11]: ≥ 100000 nM

SMILES: Cc1cn([C@H]2C[C@H](N=[N+]=[N-])[C@@H](COP(=O)(Oc3ccccc3)Oc3cncc(Cl)c3)O2)c(=O)[nH]c1=O (some centres undefined)
EC50 [3]: 40 nM | EC50 [4]: 600 nM | EC50 [5]: 10 nM | EC50 [6]: 1500 nM | EC50 [7]: 50 nM | half-life [8]: 25.1 h | selectivity ratio [9]: 2500 | EC50 [10]: 10 nM | CC50 at 96 h [11]: 100000 nM
